Reference: PMC7104935 (Asian Pacific Journal of Tropical Medicine, 2015)
In brackets after ≈: the same amount, converted by molar mass. Several values for one entry are separate records, joined by “and”; a condition that tells them apart may be missing. Equal values may be shown once. Entries after “also recorded” stand apart in the source; their conditions may differ. Where a name gives a salt, the structure may show the parent alone. Read-outs that look alike come from different tables or passages of the source. Marks after values point to notes of the source that are not given here.

Key:
[1] = tested on: mouse hepatitis virus (MHV); experiment: microbe, parasite or virus in culture; type: cell-based, murine coronavirus; conditions: for IC50: read-out: IC50 against MHV
[2] = tested on: DENV-2 New Guinea C strain; experiment: DENV-2 plaque reduction neutralization test; type: cell-based, dengue virus type 2; conditions: for Selectivity index (DENV-2): CC50/IC50, '>' values with absence of cytotoxicity; for IC50: Dengue virus, DENV2, BHK-21, read-out: IC50 against DENV-2
Outline: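 DENV-2 New Guinea C was propagated in C6/36 cells (L15, 3% FBS, 28 °C). 2-fold dilutions were made: extract fraction 166.67 to 0.08 μg/mL, flavonoids 500.00 to 15.63 μg/mL. Each was preincubated 1 h with 90 PFU, then adsorbed 1 h at 37 °C on BHK-21 monolayers (RPMI-1640, 10% FBS). Plates had 1% carboxymethylcellulose overlay for 6 d, then crystal violet plaque count. Run in duplicate, with mAb 3H5 as positive control. IC50 came from % plaque reduction curves.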

HSV-1 = conditions: cited from earlier work
BHK-21 cells = experiment: MTT cell viability and proliferation assay, BHK-21 cells; type: cell-based, baby hamster; conditions: at concentrations tested in PRNT
Outline: (§1)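 BHK-21 monolayers were exposed to test compound for 48 h at 37 °C, 5% CO2, at the concentrations used in neutralization tests. MTT was added for 4 h, then 100 g/L SDS in 0.01 mol/L HCl overnight in the dark at room temperature. OD was read at 570 nm. Inhibition rate was taken relative to solvent-treated cells, and CC50 came from the concentration plot. Experiments were repeated; mean and standard deviation reported.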

[3] = as above; type: cell-based, baby hamster; conditions: hamster, BHK-21 cells (monolayers)
Outline: as §1

in vitro = conditions: mouse

SMILES | Cytotoxicity on CCL9.1 cells (CCL9.1 cells) | Duration of inhibition of viral infectivity [1] | IC50 against MHV [1] | MHV inhibition [1] | MIC, anti-MHV activity [1] | Selectivity index (MHV) [1] | IC50 ([1]; Murine coronavirus) | MIC ([1]; Murine coronavirus, read-out: MIC, anti-MHV activity) | Anti-DENV-2 activity ([2]; PRNT, 500.00 down to 15.63 μg/mL) | Activity on HSV-1 among flavonoids (HSV-1) | Cytotoxicity to BHK cells (BHK-21 cells) | Antiviral activity against MHV [1] | Selectivity index (DENV-2) [2] | IC50 [2] | CC50 (CCL9.1 cells; mouse) | CC50 at 48 h [3] | CC50 (in vitro) | IC50 ([1]; Murine coronavirus, 1 h)
CN(C)CCCSc1ccccc1NC(=O)/C=C/c1ccccc1 [Cinanserin, cinanserin hydrochloride] | minimal or no cytotoxicity | 2 days | 62.50 µg/mL | no viral inhibition; also recorded: could not inhibit MHV | 62.50 µg/mL and 62.5 µg/mL | >4.00 ^c and >2.00 ^c | 31.2 µg/mL | 31.2 µg/mL | – | – | – | – | – | – | – | – | – | –
C[C@@H]1O[C@@H](OC[C@H]2O[C@@H](Oc3c(-c4ccc(O)c(O)c4)oc4cc(O)cc(O)c4c3=O)[C@H](O)[C@@H](O)[C@@H]2O)[C@H](O)[C@H](O)[C@H]1O [Rutin, quercetin-3-rutinoside] | – | – | NIL | – | – | – | – | – | no anti-DENV-2 activity was detected | no effect at all | without cytotoxicity | did not exhibit antiviral activity | – | – | – | – | – | –
C[C@@H]1O[C@@H](Oc2c(-c3ccc(O)c(O)c3)oc3cc(O)cc(O)c3c2=O)[C@H](O)[C@H](O)[C@H]1O [Quercitrin, quercetin-3-L-rhamnoside] | – | – | NIL | – | – | – | – | – | – | – | did not cause cytotoxicity | did not exhibit antiviral activity | >1.07 ^c | 467 µg/mL (≈ 1040 µM) | – | – | – | –
O=c1c(O)c(-c2ccc(O)c(O)c2)oc2cc(O)cc(O)c12 [Quercetin, quercetin] | – | up to 6 d | – | – | – | 0.93 | – | – | – | highest activity | – | – | 0.88 | 177 µg/mL (≈ 585 µM) | 116.52 µg/mL (≈ 386 µM) | 155 µg/mL (≈ 514 µM) | 116 µg/mL (≈ 385 µM) | 125 µg/mL (≈ 414 µM)
